Source: ChEMBL document CHEMBL2062373, “Discovery of pyrroloaminopyrazoles as novel PAK inhibitors” (J Med Chem, 2012)
In brackets after ≈: the same amount, converted by molar mass. Each block holds one compound with its values, some of them ahead of it.

Legend:
[1] = Octanol/buffer partition coefficient, log D of the compound at pH 7.4; type: physicochemical
[2] = Aqueous solubility of the compound; type: physicochemical; conditions: buffer
[3] = molecular target: T1, Cyclin-dependent kinase 2 (Homo sapiens, UniProt P24941)
[4] = molecular target: T2, Serine/threonine-protein kinase PAK 4 (Homo sapiens, UniProt O96013); experiment: Inhibition of PAK4
[5] = Metabolic stability in human liver microsomes assessed as extraction ratio; type: ADME, Microsome; conditions: read-out: ERH
[6] = Efflux ratio of permeability from basolateral to apical side over apical to basolateral side in human Caco2 cells; type: ADME, cell-based; conditions: Caco-2
Mus musculus [7] = experiment: Down regulation of GEF-H1 phosphorylation in human HCT116 cells xenografted in mouse tumor at 80 mg/kg/day, sc administered via continuous infusion measured after 18 hrs; type: functional, HCT-116; conditions: route subcutaneous
In short: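 Tumour-bearing mice received drug by continuous infusion from an implanted subcutaneous pump at 80 mg/kg/day. Tumours were taken at 18 h and pGEF-H1 levels were measured. Downregulation is expressed as percent reduction.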

[8] = Clearance in rat at 5 mg/kg, iv and 10 mg/kg, po; type: ADME, organism-based; conditions: in vivo
[9] = Volume of distribution at steady state in rat at 5 mg/kg, iv and 10 mg/kg, po; type: ADME, organism-based; conditions: in vivo, read-out: Vdss
[10] = Half life in rat at 5 mg/kg, iv and 10 mg/kg, po; type: ADME, organism-based; conditions: in vivo
[11] = Oral bioavailability in rat at 10 mg/kg; type: ADME, organism-based; conditions: in vivo
[12] = molecular target: T2, Serine/threonine-protein kinase PAK 4; experiment: Inhibition of PAK4-mediated GEF-H1 phosphorylation at Ser810 by cell based assay
[13] = Metabolic stability of the compound in human liver microsomes assessed as compound remaining after 30 mins; type: ADME, Microsome; conditions: read-out: Stability
[14] = molecular target: T1, Cyclin-dependent kinase 2; experiment: Inhibition of CDK2 at 1 uM
Mus musculus [15] = experiment: Free dug level in mouse xenografted with human HCT116 cells at 25 mg/kg, po BID for 15 days; type: ADME, organism-based, HCT-116; parameters: dose 25 mg/kg, route oral; conditions: in vivo, 360 h
In short: (§1)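 The read-out is free drug exposure, reported as unbound average concentration (free Cave) in nM. It was obtained from mice dosed orally at the stated regimen, sid or bid, during the xenograft efficacy study.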

HCT-116 [16] = experiment: Antitumor activity against human HCT116 cells xenografted in mouse assessed as tumor growth inhibition at 25 mg/kg, po BID for 15 days; type: functional; conditions: HCT-116, 360 h, read-out: TGI
Mus musculus [17] = experiment: Free dug level in mouse xenografted with human HCT116 cells at 50 mg/kg, po SID for 15 days; type: ADME, organism-based, HCT-116; parameters: dose 50 mg/kg, route oral; conditions: in vivo, 360 h; in short: as §1
HCT-116 [18] = experiment: Antitumor activity against human HCT116 cells xenografted in mouse assessed as tumor growth inhibition at 50 mg/kg, po SID for 15 days; type: functional; conditions: HCT-116, 360 h, read-out: TGI
Mus musculus [19] = experiment: Free dug level in mouse xenografted with human M24 cells at 7.5 mg/kg, po BID for 15 days; type: ADME, organism-based; parameters: dose 7.5 mg/kg, route oral; conditions: in vivo, 360 h; in short: as §1
[20] = Antitumor activity against human M24 cells xenografted in mouse assessed as tumor growth inhibition at 7.5 mg/kg, po BID for 15 days; type: functional; conditions: M24, 360 h, read-out: TGI
Mus musculus [21] = experiment: Free dug level in mouse xenografted with human M24 cells at 15 mg/kg, po BID for 15 days; type: ADME, organism-based; parameters: dose 15 mg/kg, route oral; conditions: in vivo, 360 h; in short: as §1
[22] = Antitumor activity against human M24 cells xenografted in mouse assessed as tumor growth inhibition at 15 mg/kg, po BID for 15 days; type: functional; conditions: M24, 360 h, read-out: TGI
[23] = molecular target: AMP-activated protein kinase, AMPK (Homo sapiens) (UniProt P54646+O43741+P54619+Q9UGJ0+Q9Y478+Q13131+Q9UGI9); experiment: Inhibition of AMPK at 1000 nM; type: protein-complex assay
[24] = molecular target: Cyclin-dependent kinase 7 (Homo sapiens) (UniProt P50613); experiment: Inhibition of cdk7 at 1000 nM
[25] = molecular target: Mitogen-activated protein kinase 1 (Homo sapiens, UniProt P28482); experiment: Inhibition of Erk2 at 1000 nM
[26] = molecular target: T3, Lymphokine-activated killer T-cell-originated protein kinase (Homo sapiens) (UniProt Q96KB5); experiment: Inhibition of PBK at 1000 nM
T3 sequence (whole entry): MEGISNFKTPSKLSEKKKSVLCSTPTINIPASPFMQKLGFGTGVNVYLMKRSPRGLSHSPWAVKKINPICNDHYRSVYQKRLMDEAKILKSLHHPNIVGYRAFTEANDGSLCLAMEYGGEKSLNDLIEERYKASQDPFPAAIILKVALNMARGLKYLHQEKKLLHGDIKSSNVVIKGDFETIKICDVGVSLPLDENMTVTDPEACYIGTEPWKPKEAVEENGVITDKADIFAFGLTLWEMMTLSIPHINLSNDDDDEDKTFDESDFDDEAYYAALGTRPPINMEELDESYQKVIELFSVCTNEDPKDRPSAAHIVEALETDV

[27] = molecular target: Glycogen synthase kinase-3 beta (Homo sapiens, UniProt P49841); experiment: Inhibition of GSK3beta at 1000 nM
Homo sapiens [28] = organism: Homo sapiens; experiment: Inhibition of RSK at 1000 nM
Homo sapiens [29] = organism: Homo sapiens; experiment: Inhibition of PKA at 1000 nM
[30] = molecular target: Serine/threonine-protein kinase MARK1 (Homo sapiens, UniProt Q9P0L2); experiment: Inhibition of MARK at 1000 nM
[31] = molecular target: Serine/threonine-protein kinase 26 (Homo sapiens) (UniProt Q9P289); experiment: Inhibition of MST4 at 1000 nM
Chain of Serine/threonine-protein kinase 26 (Homo sapiens) (Q9P289 2-416 limits assumed): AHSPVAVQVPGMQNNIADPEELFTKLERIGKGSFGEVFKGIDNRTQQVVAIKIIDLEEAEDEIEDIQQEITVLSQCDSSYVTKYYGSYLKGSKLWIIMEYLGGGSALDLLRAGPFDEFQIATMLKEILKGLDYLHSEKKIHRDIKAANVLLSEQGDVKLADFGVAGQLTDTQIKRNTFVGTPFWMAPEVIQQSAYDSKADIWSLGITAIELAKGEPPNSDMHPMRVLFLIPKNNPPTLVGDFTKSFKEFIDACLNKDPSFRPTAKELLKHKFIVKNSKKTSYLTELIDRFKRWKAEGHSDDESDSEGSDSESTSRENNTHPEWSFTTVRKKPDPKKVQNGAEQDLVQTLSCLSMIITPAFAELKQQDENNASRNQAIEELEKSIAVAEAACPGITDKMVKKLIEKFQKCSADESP

T2 sequence (O96013 whole entry): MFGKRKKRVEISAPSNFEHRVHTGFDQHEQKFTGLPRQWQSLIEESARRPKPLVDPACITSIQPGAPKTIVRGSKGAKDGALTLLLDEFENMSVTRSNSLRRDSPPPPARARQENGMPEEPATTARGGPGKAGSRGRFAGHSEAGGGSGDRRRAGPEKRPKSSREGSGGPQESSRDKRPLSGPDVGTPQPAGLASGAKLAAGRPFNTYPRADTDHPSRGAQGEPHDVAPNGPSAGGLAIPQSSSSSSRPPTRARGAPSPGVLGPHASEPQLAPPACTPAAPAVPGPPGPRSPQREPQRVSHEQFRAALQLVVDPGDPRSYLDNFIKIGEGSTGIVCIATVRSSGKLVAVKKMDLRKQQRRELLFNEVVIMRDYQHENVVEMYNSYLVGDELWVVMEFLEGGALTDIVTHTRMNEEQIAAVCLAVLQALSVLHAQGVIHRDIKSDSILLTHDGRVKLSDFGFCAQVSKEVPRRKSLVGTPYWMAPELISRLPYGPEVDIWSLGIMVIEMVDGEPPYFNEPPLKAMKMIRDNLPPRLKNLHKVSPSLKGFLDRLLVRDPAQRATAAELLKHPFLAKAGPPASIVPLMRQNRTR
Chain of Cyclin-dependent kinase 7 (Homo sapiens) (P50613 whole entry): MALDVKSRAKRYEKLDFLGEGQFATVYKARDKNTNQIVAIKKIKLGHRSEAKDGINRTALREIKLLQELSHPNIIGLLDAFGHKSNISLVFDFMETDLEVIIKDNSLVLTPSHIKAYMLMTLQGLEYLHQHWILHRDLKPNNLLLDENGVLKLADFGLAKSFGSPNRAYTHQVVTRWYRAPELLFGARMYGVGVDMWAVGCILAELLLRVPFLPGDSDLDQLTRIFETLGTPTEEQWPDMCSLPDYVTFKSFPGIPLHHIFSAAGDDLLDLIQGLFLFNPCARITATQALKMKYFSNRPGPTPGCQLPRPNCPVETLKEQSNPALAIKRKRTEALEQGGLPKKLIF
Chain of Glycogen synthase kinase-3 beta (P49841 whole entry, looked up): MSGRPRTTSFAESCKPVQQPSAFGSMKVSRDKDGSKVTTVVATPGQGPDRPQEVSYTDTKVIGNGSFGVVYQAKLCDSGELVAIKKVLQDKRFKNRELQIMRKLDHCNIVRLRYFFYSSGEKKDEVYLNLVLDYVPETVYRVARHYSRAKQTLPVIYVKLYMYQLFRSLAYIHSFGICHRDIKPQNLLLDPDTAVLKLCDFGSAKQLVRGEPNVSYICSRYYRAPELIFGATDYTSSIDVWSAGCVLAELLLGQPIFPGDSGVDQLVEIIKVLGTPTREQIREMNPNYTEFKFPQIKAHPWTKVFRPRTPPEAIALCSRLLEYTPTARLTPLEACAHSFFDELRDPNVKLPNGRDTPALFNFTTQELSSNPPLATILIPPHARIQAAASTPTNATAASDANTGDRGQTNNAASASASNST
Chain of Mitogen-activated protein kinase 1 (P28482 whole entry): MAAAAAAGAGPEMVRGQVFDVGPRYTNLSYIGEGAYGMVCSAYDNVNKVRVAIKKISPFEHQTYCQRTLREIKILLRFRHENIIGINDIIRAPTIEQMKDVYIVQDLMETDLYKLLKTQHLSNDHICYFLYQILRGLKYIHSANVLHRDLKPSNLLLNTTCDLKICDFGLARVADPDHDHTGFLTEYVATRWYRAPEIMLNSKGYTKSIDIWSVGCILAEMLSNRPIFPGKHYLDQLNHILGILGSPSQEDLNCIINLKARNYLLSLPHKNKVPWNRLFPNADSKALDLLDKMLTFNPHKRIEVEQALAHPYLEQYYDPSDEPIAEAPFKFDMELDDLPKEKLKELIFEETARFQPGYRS
Chain of Serine/threonine-protein kinase MARK1 (Q9P0L2 whole entry, looked up): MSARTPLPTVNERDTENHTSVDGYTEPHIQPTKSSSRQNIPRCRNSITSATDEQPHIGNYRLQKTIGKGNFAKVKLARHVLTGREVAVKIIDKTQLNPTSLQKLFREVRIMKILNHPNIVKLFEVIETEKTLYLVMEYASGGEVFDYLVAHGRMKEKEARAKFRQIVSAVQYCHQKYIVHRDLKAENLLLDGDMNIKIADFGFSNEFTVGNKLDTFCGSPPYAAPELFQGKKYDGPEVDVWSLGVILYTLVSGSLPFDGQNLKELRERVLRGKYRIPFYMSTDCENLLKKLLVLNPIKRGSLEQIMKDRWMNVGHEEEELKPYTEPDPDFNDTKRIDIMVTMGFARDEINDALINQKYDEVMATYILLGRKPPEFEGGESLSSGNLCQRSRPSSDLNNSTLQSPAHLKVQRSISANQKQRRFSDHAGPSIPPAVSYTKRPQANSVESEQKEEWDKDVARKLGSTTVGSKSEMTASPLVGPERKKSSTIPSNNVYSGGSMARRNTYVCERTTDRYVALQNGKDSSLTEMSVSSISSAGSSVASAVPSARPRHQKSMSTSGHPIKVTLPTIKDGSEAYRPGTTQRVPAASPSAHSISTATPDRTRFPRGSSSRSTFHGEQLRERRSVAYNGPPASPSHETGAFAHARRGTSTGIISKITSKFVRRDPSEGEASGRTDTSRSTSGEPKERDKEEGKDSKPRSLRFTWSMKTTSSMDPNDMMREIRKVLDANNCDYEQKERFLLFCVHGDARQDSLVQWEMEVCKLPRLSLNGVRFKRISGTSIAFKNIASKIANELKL

Compound: CN1CCN(C(=O)N2Cc3c(NC(=O)c4cccc(Oc5ccccc5)c4)n[nH]c3C2(C)C)[C@@H](Cc2ccccc2)C1
EC50 ([12]; read-out: EC50): 0.81 µM
logD [1]: 5.45
remaining at 0.5 h [13]: 2%
inhibition [14]: 20%

Compound: CN(C)C[C@@H](OC(=O)N1Cc2c(NC(=O)C3(C(F)(F)F)CCC3)n[nH]c2C1(C)C)c1ccccc1
EC50 ([12]; read-out: EC50): < 0.001 µM
logD [1]: 1.6
hepatic extraction ratio [5]: 0.6

Compound: CN(C)C[C@@H](OC(=O)N1Cc2c(NC(=O)C(C)(C)C(F)(F)F)n[nH]c2C1(C)C)c1ccccc1
EC50 ([12]; read-out: EC50): 0.001 µM
logD [1]: 1.61
hepatic extraction ratio [5]: 0.55
clearance [8]: 37 mL/min/kg
Vd [9]: 4.3 L/kg
half-life [10]: 1.3 h
bioavailability [11]: 45%
Drug uptake(free) (Mus musculus [19]): 13.9 nM
inhibition in vivo at 7.5 mg/kg [20]: 67%
Drug uptake(free) (Mus musculus [21]): 31 nM
inhibition in vivo at 15 mg/kg [22]: 87%
inhibition [23]: > 70%
inhibition [24]: > 70%
inhibition [25]: > 70%
inhibition [26]: > 70%
inhibition [27]: > 70%
inhibition (Homo sapiens [28]): > 70%
inhibition (Homo sapiens [29]): > 70%
inhibition [30]: > 70%
inhibition [31]: > 70%

Compound: CN(C)C[C@@H](NC(=O)c1ccc2[nH]nc(-c3nc4ccccc4[nH]3)c2c1)c1ccccc1
Ki [4]: 0.006 µM
EC50 ([12]; read-out: EC50): 0.0126 µM
logD [1]: 3.6

Compound: CN(C)C[C@@H](OC(=O)N1Cc2c(NC(=O)C3(C(F)(F)F)CC3)n[nH]c2C1(C)C)c1ccccc1
EC50 ([12]; read-out: EC50): 0.007 µM
logD [1]: 1.5
hepatic extraction ratio [5]: 0.42
clearance [8]: 24.1 mL/min/kg
Vd [9]: 2.8 L/kg
half-life [10]: 1.5 h
bioavailability [11]: 46%

Compound: CN1CCN(C(=O)N2Cc3c(n[nH]c3NC(=O)c3ccccc3)C2(C)C)C(c2ccccc2)C1 (stereo unspecified)
Ki [4]: 0.207 µM
EC50 ([12]; read-out: EC50): 0.021 µM
logD [1]: 3.2
hepatic extraction ratio [5]: 0.7
efflux ratio [6]: 187

Compound: CN(C)C[C@@H](NC(=O)c1ccc2[nH]nc(-c3nc4ccc(NCc5ccc(-c6ccccn6)cc5)cc4[nH]3)c2c1)c1ccccc1
Ki [4]: 0.0028 µM

Continued, in another order:

logD [1]: 2.66
solubility [2]: 434 µM (≈ 194 µg/mL)
Ki [3]: 2 µM
Compound: CN(C)C[C@@H](OC(=O)N1Cc2c(NC(=O)c3ccccc3)n[nH]c2C1(C)C)c1ccccc1

Ki [4]: 0.03 µM
logD [1]: 1.77
hepatic extraction ratio [5]: 0.39
solubility [2]: 395 µM (≈ 176 µg/mL)
efflux ratio [6]: 326
Ki [3]: 1.8 µM
Compound: CN(C)C[C@@H](NC(=O)N1Cc2c(NC(=O)c3ccccc3)n[nH]c2C1(C)C)c1ccccc1
Activity (Mus musculus [7]): 61%

logD [1]: 2.08
hepatic extraction ratio [5]: 0.4
efflux ratio [6]: 8.7
clearance [8]: 69 mL/min/kg
Vd [9]: 2.2 L/kg
half-life [10]: 0.5 h
bioavailability [11]: 20%
Compound: CN(C)C[C@@H](OC(=O)N1Cc2c(NC(=O)C3CCCO3)n[nH]c2C1(C)C)c1ccccc1 (mixture of isomers)

Ki [4]: 0.013 µM
EC50 ([12]; read-out: EC50): 0.009 µM
logD [1]: 2.79
hepatic extraction ratio [5]: 0.7
solubility [2]: 404 µM (≈ 188 µg/mL)
efflux ratio [6]: 7
Drug uptake(free) (Mus musculus [15]): 25 nM
Drug uptake(free) (Mus musculus [17]): 70 nM
clearance [8]: 98 mL/min/kg
Vd [9]: 6.1 L/kg
half-life [10]: 1.1 h
bioavailability [11]: 9%
Ki [3]: 1.16 µM
Compound: CN(C)C[C@@H](OC(=O)N1Cc2c(NC(=O)c3ccc(F)cc3)n[nH]c2C1(C)C)c1ccccc1
inhibition in vivo at 25 mg/kg (HCT-116 [16]): 61%
inhibition in vivo at 50 mg/kg (HCT-116 [18]): 12%

EC50 [12]: Not Active
logD [1]: 2.68
hepatic extraction ratio [5]: 0.5
efflux ratio [6]: 53.6
Compound: CN(C)C[C@H](c1ccccc1)N(C)C(=O)N1Cc2c(NC(=O)c3ccccc3)n[nH]c2C1(C)C

logD [1]: 2.33
hepatic extraction ratio [5]: 0.38
efflux ratio [6]: 231
Compound: CN(C)C[C@@H](NC(=O)N1Cc2c(NC(=O)c3ccccc3F)n[nH]c2C1(C)C)c1ccccc1

logD [1]: 2.23
hepatic extraction ratio [5]: 0.67
efflux ratio [6]: 1.61
clearance [8]: 146 mL/min/kg
Vd [9]: 4.8 L/kg
half-life [10]: 0.7 h
bioavailability [11]: 2%
Compound: CN(C)C[C@@H](OC(=O)N1Cc2c(NC(=O)c3ccccn3)n[nH]c2C1(C)C)c1ccccc1

EC50 ([12]; read-out: EC50): 0.015 µM
logD [1]: 2.68
hepatic extraction ratio [5]: 0.9
efflux ratio [6]: 1.17
Compound: CN(C)C[C@@H](OC(=O)N1Cc2c(NC(=O)c3ccc(F)cc3F)n[nH]c2C1(C)C)c1ccccc1

logD [1]: 2.48
hepatic extraction ratio [5]: 1
efflux ratio [6]: 3.6
Compound: CN(C)C[C@@H](OC(=O)N1Cc2c(NC(=O)C3CCCCO3)n[nH]c2C1(C)C)c1ccccc1 (mixture of isomers)
